A selection: hits, their analogues and other compounds. The true share with any hit is near 1.7%.
IDE act: activators of human insulin-degrading enzyme in cells; P14735; HEK cells, FAbeta-B cleavage, fluorescence polarization; 0% vehicle, 100% cell-free pure enzyme wells; activation, % at 5.96 µM; actives 0.073% (n = 340,000); AID 493087;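 active means activation above the mean of all tested compounds plus 3 SD, set per screening campaign, cut at about 17% in these data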
CSN deneddyl inh: blocks human CSN-mediated cullin deneddylation. Purified CSN, SCF-Nedd8-OG deneddylation, fluorescence polarization. Q92905. actives 0.38% (n = 360,000). inhibition, % at 12.5 µM;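 active means pattern-corrected inhibition above about 35%, with an unprinted fluorescence ratio check between 0.5 and 1.5, limit read from the data, passing the limit was not always enough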;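 further: 0% = enzyme with substrate and 100% = substrate without enzyme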
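Assay system: purified human Csn5 enzyme expressed in HEK293T cells; measure: % inhibition; also added: SCFSkp2-Nedd8OG substrate at 10 nM final; technique: fluorescence polarization; times: reaction 90 min, room temperature; medium: Tris buffer pH 7.5, NaCl, DTT, Tween-20, trehalose, ovalbumin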
HNF4A DNA FP: change in binding of human HNF4 alpha to DNA. HNF4a-FITC DNA binding, fluorescence polarization, 1 h. activity change, % at 10 µM. actives 0.3% (n = 360,000); in the data active means activity change above about 30%, passing the limit was not always enough
Target sequence (P41235 whole entry, looked up): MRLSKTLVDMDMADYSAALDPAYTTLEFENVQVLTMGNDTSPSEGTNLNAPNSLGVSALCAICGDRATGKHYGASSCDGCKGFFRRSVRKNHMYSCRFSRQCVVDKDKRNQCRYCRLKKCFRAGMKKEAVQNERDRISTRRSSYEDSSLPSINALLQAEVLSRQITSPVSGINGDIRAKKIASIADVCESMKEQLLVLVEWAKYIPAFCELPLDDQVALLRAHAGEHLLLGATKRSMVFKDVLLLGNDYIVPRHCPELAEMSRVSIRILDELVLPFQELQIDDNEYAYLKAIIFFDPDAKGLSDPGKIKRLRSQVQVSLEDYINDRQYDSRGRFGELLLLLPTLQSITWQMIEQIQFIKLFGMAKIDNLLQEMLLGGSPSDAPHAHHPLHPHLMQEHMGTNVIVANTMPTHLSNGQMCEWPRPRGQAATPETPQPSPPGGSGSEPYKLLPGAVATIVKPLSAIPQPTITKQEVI
IDE inh: inhibits human insulin-degrading enzyme in HEK cells. FAbetaB cleavage, fluorescence polarization. P14735. AID 434962. inhibition, % at 5.59 µM. actives 0.41% (n = 320,000);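 active means percent inhibition above the average of all tested compounds plus 3 SD, set per screening campaign, cut at about 16% in these data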;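 further: IDE supplied by intact live HEK cells; FP after avidin binding of uncleaved biotin substrate so inhibition keeps polarization high; 0% = DMSO wells and 100% = 60 µM reference IDE inhibitor Ii1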
Rpn11 inh: inhibitors of human proteasome Rpn11. inhibition, % at 20 µM. actives 0.59% (n = 360,000). O00487. human 26S proteasome, Ub4-pepOG fluorescence polarization; 20S core pre-blocked with epoxomicin;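 active means inhibition at 20 µM, scaled to each plate's controls, above about 33%, limit read from the data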
TPT1 inh: C. albicans TPT1 enzyme inhibition; recombinant caTPT1, FP RNA substrate dephosphorylation; inhibition, % at 5 µM; actives 0.81% (n = 300,000); AID 1962;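 active means inhibition above the mean of all tested compounds plus 3 SD, set per screening campaign, cut at about 24% in these data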;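 further: plate controls were DMSO alone for no effect and ferristatin control at 100 nM for full effect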
TPT1 inh confirm: confirmation of Candida albicans TPT1 inhibitors. shares compounds with TPT1 inh. recombinant caTPT1, fluorescence polarization, RNase T1 coupled. inhibition, % at 5 µM. actives 74% (n = 2,400). AID 2149;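 active means inhibition above the primary screen limit, the mean inhibition of all tested compounds plus 3 SD, cut at about 25% in these data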
RNase T1 counter: RNase T1 inhibition in TPT1 counter-screen. shares compounds with TPT1 inh. RNase T1 cleavage, fluorescence polarization, 1536-well. inhibition, % at 5 µM. actives 83% (n = 2,400);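 active means inhibition above the solvent-only control well mean plus 3 SD, limit set per screening run, cut at about 23% in these data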;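 further: plate controls were DMSO wells with enzyme for no effect and wells without RNase T1 for full effect; inhibitors block cleavage so intact labeled substrate keeps polarization high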
Target sequence (P00651 whole entry, looked up): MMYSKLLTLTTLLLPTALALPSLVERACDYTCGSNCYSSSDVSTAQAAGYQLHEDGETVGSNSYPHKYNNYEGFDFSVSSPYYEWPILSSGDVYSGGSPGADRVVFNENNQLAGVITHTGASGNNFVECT
* marks the source's active call; other numbers are inactive results; x = no result shown; + = active, no number.

SMILES	IDE act	CSN deneddyl inh	HNF4A DNA FP	IDE inh	Rpn11 inh	TPT1 inh	TPT1 inh confirm	RNase T1 counter
CCOC(=O)N1CCN(C(=O)c2cccn3c(=O)c4cc(Br)ccc4nc23)CC1	-7.1	-1.9	2.0	10.0	1.7	4.0	x	x
COc1ccc(/C=C2\Oc3cc(OC(=O)N4CCOCC4)ccc3C2=O)c(OC)c1	-15.6	44.0*	99.4*	1.5	29.4	111.2*	44.1*	64.7*
COc1ccc2c(c1)cc(C(=O)N/N=C/c1c(O)c(C(=O)O)cc3ccccc13)n2C	-4.9	17.5	26.8	4.7	x	51.3*	59.7*	64.9*
CCn1c(CCNC(=O)c2ccc(Cl)c(Cl)c2)nnc1SCCOc1ccc(OC)cc1	-2.5	0.0	-3.1	6.5	-4.7	24.9*	4.4	7.2
O=C1S/C(=C\c2ccc(N3CCOCC3)o2)C(=O)N1Cc1c(F)cccc1Cl	-29.5	-28.7	138.1	13.8	x	147.5*	189.6*	173.7*
CC(Cc1ccccc1)NC(=O)CCCN1C(=O)c2ccccc2C1=O (stereo not given)	-1.2	3.5	1.8	4.4	8.7	1.1	x	x
Oc1c(/C=C/C=C/C=Nc2ccccc2)sc(=S)n1Cc1ccccc1	x	25.1	43.1*	6.8	x	43.3*	27.6*	38.9*
Cc1[nH]c2ccccc2c1/C=C/C(=O)c1ccccc1	-3.5	14.8	23.6	-1.9	x	31.9*	62.6*	75.3*
O=C(N/N=C/c1c(O)n(-c2ccccc2Cl)c(=O)c2ccccc12)C1COc2ccccc2O1 (stereo not given)	8.5	13.3	15.1	0.2	33.8	26.2*	64.9*	78.6*
CCN(CC)c1ccc(/C=C/c2cccc[n+]2C)c(OC)c1	-35.6	140.1	179.5	28.4*	x	57.8*	62.3*	67.8*
COc1ccc(Cn2c(C)nc3c(c(=O)c4ccccc4n3C)c2=O)cc1	-1.0	3.7	7.8	1.7	-0.8	-1.1	x	x
COC(=O)/C=C1\OCc2c(F)cccc21	x	4.2	1.1	x	x	x	x	x
CCOc1ncccc1C(=O)OC(C)C(=O)Nc1ccc(N2CCOCC2)cc1 (stereo not given)	-0.5	-0.8	3.1	-1.0	-7.1	x	x	x
Cc1sc2nc(CSC(C)C(=O)Nc3ccc(C(N)=O)cc3)[nH]c(=O)c2c1C (stereo not given)	2.9	9.6	9.1	-0.8	16.4	7.6	x	x
COc1ccc(Nc2nc(-c3ccc(OC)cc3)cs2)cc1	0.7	13.2	3.0	6.9	-1.8	3.2	x	x
CCSc1nnc(NC(=O)C2CSC3(C)CCC(=O)N23)s1 (stereo not given)	-3.1	-3.7	-1.4	1.1	1.8	x	x	x
COc1ccc(CNC(=O)C2(CC3CC(c4ccccc4)=NO3)CCNCC2)cc1 (stereo not given)	-0.5	-3.5	-0.1	-0.9	10.1	0.1	x	x
COc1ccc(C2C(C#N)=C(N)N(c3cccnc3)C3=C2C(=O)CCC3)cc1Cn1cc([N+](=O)[O-])cn1 (stereo not given)	-3.9	5.2	27.9	2.8	29.3	37.1*	43.5*	55.2*
CCOc1ccc(N2C(=O)C3Sc4[nH]c(=O)sc4C(/C=C/c4ccccc4)C3C2=O)cc1 (stereo not given)	-10.6	16.1	34.3	5.2	x	50.9*	34.2*	40.5*
CCC1CCCCN1CCCNC(=O)CNC(=O)Cn1ccc2ccccc2c1=O (stereo not given)	1.9	-1.4	0.2	-2.9	-6.5	37.3*	6.6	5.7
O=C(O)c1ccc(/C=C2\SC(=S)N(Nc3ccccc3)C2=O)cc1	-5.5	0.4	2.8	-1.4	0.9	5.5	x	x
CC(C)N1CCc2c(sc(NC(=O)c3ccc(S(=O)(=O)N4CCOCC4)cc3)c2C#N)C1	-4.5	26.3	98.5	-0.5	x	126.8*	156.1*	146.5*
COc1ccc(C=NNc2ccc([N+](=O)[O-])cc2S(=O)(=O)Nc2ccccc2C(=O)O)cc1OC	3.0	6.7	12.0	5.6	31.9	x	x	x
COC(=O)c1ccc(C2SCC(=O)N2Cc2ccccc2)cc1 (stereo not given)	-0.4	1.5	3.7	2.6	-8.9	4.2	x	x
C[C@H]1CN([C@@H](C)CO)C(=O)CCCn2cc(nn2)CO[C@@H]1CN(C)C(=O)Nc1ccc(-c2cccs2)cc1	x	0.9	-0.3	x	-14.0	x	x	x
SMILES	IDE act	CSN deneddyl inh	HNF4A DNA FP	IDE inh	Rpn11 inh	TPT1 inh	TPT1 inh confirm	RNase T1 counter
CCOc1ccc2nc(/N=C/c3nc(-c4ccc(Br)cc4)oc3O)sc2c1	-15.1	10.6	13.6	5.0	x	50.2*	57.7*	67.6*
CC[C@]12c3[nH]c4cc(-c5ccco5)ccc4c3CCN1C(=O)[C@@H](CC(=O)NCc1ccc(OC)c(OC)c1)C[C@@H]2C(=O)N1CCN(C(=O)C2CC2)CC1	0.8	-0.1	5.3	x	9.7	x	x	x
Cc1cccc(CN2CCN(C3CN(C4CCCCC4)S(=O)(=O)C3)CC2)c1 (stereo not given)	x	0.9	-2.0	x	-6.8	x	x	x
COc1ccccc1Cc1c(-c2cccc(Br)c2)nc2ccc(Br)cn12	x	11.8	20.0	x	17.2	x	x	x
Cc1ccc(N2CN(Cc3ccco3)CNC2=S)c(C)c1	2.8	-3.7	-1.3	-4.0	-0.8	47.6*	7.9	8.4
O=C1NC(=Nc2ccccc2)S/C1=C\c1cccn1-c1ccccc1	-0.5	3.3	3.5	0.3	6.1	0.6	x	x
Cc1c(/C=N/Nc2ccc([N+](=O)[O-])cn2)c2ccccc2n1Cc1ccccc1	6.2	3.6	6.1	9.9	29.1	7.8	x	x
CCc1cc(C(=O)NNC(=S)NC2CCCCC2)cs1	-3.5	-4.7	-0.1	-4.5	-2.9	4.7	x	x
Cc1cccc(NC(=O)Nc2cccnc2)c1C	6.1	-2.2	4.7	x	5.2	x	x	x
COc1ccccc1NC(=O)/C(C#N)=C/c1cc([N+](=O)[O-])ccc1N1CCCC1	2.5	-76.7	-105.4	-8.1	-139.6	38.1*	74.0*	85.5*
CN(C(=O)c1cccc(NC(=O)Cc2cccc(NC(=O)C3CCCN(C(=O)C4CCCCC4)C3)c2)c1)C1CC1 (stereo not given)	-5.1	1.3	0.6	x	0.6	x	x	x
CC(C)CN(C(=O)CSc1nc2ccccc2c(=O)n1C)C1CCS(=O)(=O)C1 (stereo not given)	-0.3	-1.1	2.7	-4.1	-1.4	x	x	x
Cc1cc(/C=N/Nc2ccc([N+](=O)[O-])cn2)c(C)n1-c1ccccc1	4.2	0.9	7.3	2.5	30.1	30.8*	35.4*	47.4*
Cc1cc(C)cc(C(=O)NC(CC(N)=O)c2ccc(NC3CCCCCCCCCCC3)c([N+](=O)[O-])c2)c1 (stereo not given)	1.2	-2.3	-4.9	2.8	9.7	48.4*	6.6	6.1
O=C(Nc1ccccc1)c1ccc(NCCc2ccccc2)c([N+](=O)[O-])c1	6.3	133.0	152.4	0.8	x	45.4*	104.9*	115.1*
O=C1NC[C@H](CCCCN2C[C@H](Cc3ccccc3)N(CCC3CCCCC3)C(=O)C2=O)N(CCc2ccccc2)C1=O	x	3.0	2.7	x	x	x	x	x
